Screening results from PubChem BioAssay.
NLRP3 yeast inh – inhibitors of NALP3 inflammasome in yeast. Yeast reconstituted NLRP3/ASC/caspase-1, beta-gal luminescence, 24 h. inhibition, % at 10 µM. 0.39% of 330,000 active;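 active = inhibition of 50% or more; inactive = inhibition below 50%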
PolyA inhibitor – yeast polyadenylation inhibition; activity score, % at 12 µM; 0.02% of 300,000 active; S. cerevisiae SKY197-pL101 polyadenylation reporter, beta-gal luminescence; efflux-impaired pdr1/pdr3 knockout yeast; score 100 = 6 SD above DMSO; AID 1875;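 active = lowest replicate activity score at least 50, where 100 means six control SD above control mean; inconclusive = lowest score under 50 but half or more replicates reach 50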;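 also: yeast exposed to compound for 9 h at 30 °C; higher score means more reporter readthrough which indicates perturbed polyadenylation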
T cruzi repl – T. cruzi replication inhibition | T. cruzi beta-gal in NIH3T3, luminescence, 90 h | inhibition, % (test concentration not listed) | 1.4% of 300,000 active | AID 1885;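 active = mean inhibition across valid replicates above about 55%, limit read from the data; inconclusive = mean below that limit but half or more replicates reach it; inactive = mean below it, under half of replicates reach it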;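 also: signal also drops with host cell toxicity which is not excluded here; higher percent means less beta-gal luminescence so fewer parasites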
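Read-out: Parasite load inhibition, % | Test system: Mouse NIH/3T3 fibroblasts infected with β-gal-expressing T. cruzi Tulahuen C4 | Amount: 5,000 cells/well | Medium: DMEM, 2% fetal bovine serum | Signal: GalScreen β-gal luminescence, detergent lysis, 60 min | Timing: 3 h attach, ≥90 h co-culture | Also added: Tulahuen C4 trypomastigotes, 5000/well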
NALP1 inh – NALP1 inhibition; S. cerevisiae NALP1/ASC/caspase-1 growth, X-gal OD620, 72 h; inhibition, % at 10 µM; 0.61% of 280,000 active; AID 2071; in the data active = inhibition mostly above about 24%, no sharp cut-off; inactive = mostly below about 32%
Calb FLC – C. albicans growth modulation with fluconazole; C. albicans CaCi-2 + fluconazole, Alamar Blue growth, 48 h; growth inhibition, % (test concentration not listed); 0.57% of 300,000 active;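 active = growth inhibition above about 58% in most replicates, limit read from the data, passing the limit was not always enough; inconclusive = exactly half the replicates above a set limit; inactive = most replicates below a set limit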;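 also: all wells also contain fluconazole at 8 µg/ml as a sub-toxic cotreatment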
L major viab – Leishmania major promastigote growth inhibition. Leishmania major promastigotes, resazurin fluorescence viability. inhibition, % at 10 µM. 9% of 200,000 active. AID 1063; in the data active = inhibition above about 50%;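 also: promastigotes grown with compound for 44 hours at 28 °C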
Numbers stand for hits; i = inactive; ? = inconclusive; nt = not tested or not shown. The full list was thinned out, with hits kept by preference.

SMILES	NLRP3 yeast inh	PolyA inhibitor	T cruzi repl	NALP1 inh	Calb FLC	L major viab
Nc1nc(SCC(=O)NC2CCCCC2)n[nH]1	i	i	i	i	i	nt
CCC(=O)c1ccc(OCC(O)CN2CCCCC2)cc1 (stereo not given)	i	i	i	i	i	65.6
Cc1ccc(C(=O)N2CCCC(N3CCN(c4ccccc4F)CC3)C2)s1 (stereo not given)	i	i	i	i	i	nt
O=C(NCCN1C(=O)S/C(=C\c2ccc(Cl)c([N+](=O)[O-])c2)C1=O)C1=COCCO1	i	i	i	nt	nt	nt
O=C(CCC1CCCCC1)Nc1c2c(nn1-c1ccc(F)cc1)CS(=O)C2 (stereo not given)	i	i	i	i	i	i
O=C(c1ccco1)N1CCN(c2ncnc3scc(-c4ccc(F)cc4)c23)CC1	i	i	i	i	i	78
Cc1ccc(S(=O)(=O)c2ccc(Cl)cc2)cc1S(=O)(=O)N1CCN(C)CC1	i	i	i	i	i	99
Cc1cccc(-c2nc3c(c(SCC(=O)N4CCOCC4)n2)COC(C)(C)C3)c1	i	i	i	i	i	nt
O=C(NCCS(=O)(=O)N1CCC2(CC1)OCCO2)c1ccc(F)cc1	i	i	i	nt	i	nt
COC(=O)CCN1CCC(c2cc(-c3cccc(C(F)(F)F)c3)n[nH]2)CC1	i	i	i	i	i	nt
Cc1ccc(C)c(OCCN2CCOCC2)c1	i	i	i	nt	i	nt
COc1ccc(/C=C2\SC(=O)N(CCNC(=O)C3CCN(S(=O)(=O)c4cccs4)CC3)C2=O)cc1	i	i	i	i	i	64
CC(C)(C)Nc1nc(Cl)nc(NC(C)(C)C)n1	i	i	i	i	i	i
Cc1sc2ncnc(N3CCC(C(=O)N(C)CC(=O)Nc4ccc(Cl)c(C(F)(F)F)c4)CC3)c2c1C	i	i	58	nt	i	nt
CCN1CCN(c2cc(C)c3cc(NC(=O)c4ccc(Br)o4)ccc3n2)CC1	i	i	i	i	i	100
COc1ccc(C(c2nnnn2Cc2ccccc2)N2CCN(C(=O)c3ccco3)CC2)cc1 (stereo not given)	i	i	i	i	i	58
COc1cc2c(cc1OC)CN(c1nc(CN3CCOCC3)nc3sc4c(c13)CCCC4)CC2	i	i	i	i	i	i
CCOC(=O)c1cc[nH]c1CC(=O)NC	i	i	i	i	i	nt
CCCCCn1nc(C(=O)N(CCOC)c2c(N)n(CCCC)c(=O)[nH]c2=O)c2ccccc2c1=O	i	i	i	nt	i	nt
Cc1ccc2nc(C)c(C(=O)N/N=C/c3ccco3)cc2c1	i	i	i	i	i	i
O=C(CSc1cccc[n+]1[O-])Nc1cc2c(cc1Cl)C(=O)c1ccccc1C2=O	nt	i	i	55	i	i
Cc1ccc(NC(=S)N/N=C/c2ccc([N+](=O)[O-])s2)cc1	i	i	63	i	i	89
COc1ccc(OCCCn2cc(/C=C3/C(=N)N4C=C(C)SC4=NC3=O)c3ccccc32)cc1	i	i	i	i	i	87
CCS(=O)(=O)N1CCCC(C(=O)NCCN2CCC(Cc3ccccc3)CC2)C1 (stereo not given)	i	i	i	i	i	90
Cc1cccc(OCC(O)CN2CCN(C3CCCCC3)CC2)c1 (stereo not given)	i	i	i	i	i	90.8
SMILES	NLRP3 yeast inh	PolyA inhibitor	T cruzi repl	NALP1 inh	Calb FLC	L major viab
CCOC(=O)C1(Cc2ccccc2)CCN(Cc2csc(C(C)=O)c2)CC1	i	i	i	i	i	86
CCOC(=O)N1CCC(n2c(SCC(=O)NCc3ccccc3)nc3ccccc3c2=O)CC1	i	i	i	i	i	81
COc1ccc(/C=N\NC(=O)c2ccc(=O)[nH]n2)cc1O	i	i	i	i	i	i
CN(CC(=O)Nc1ccc(Cl)c(C(F)(F)F)c1)C(=O)c1ccc(OCC2CCCO2)cc1 (stereo not given)	i	i	i	nt	i	nt
O=C(COC(=O)c1cc(Cl)ccc1[N+](=O)[O-])Nc1cccc2ccccc12	i	i	i	i	i	i
CC(=C1C(=O)c2ccccc2C1=O)N1CCc2ccccc2C1	i	i	i	i	i	92
COc1ccc(OC)c(NC(=O)COC(=O)c2c3c(nc4ccccc24)CCCC3)c1	i	i	i	i	i	i
Cc1cccc(NC(=O)C2Cc3ccccc3O/C2=N\O)c1 (stereo not given)	i	i	i	i	i	nt
O=C(Nc1cccc(C(F)(F)F)c1)C(Sc1ncnc2ccccc12)c1ccccc1 (stereo not given)	i	i	i	i	i	i
CNCc1ccccc1Sc1cccc(O)c1	i	i	i	i	i	i
CCc1[nH]nc2c1C(C1C=CCCC1)C(C#N)=C(N)O2 (stereo not given)	i	i	i	i	?	97.0
Cc1cc(C)cc(Nc2nc3c([nH]2)c(=O)n(C)c(=O)n3C)c1	i	i	i	32	?	i
COc1ccc(S(=O)(=O)NCC(c2cccnc2)N2CCN(Cc3ccccc3)CC2)cc1 (stereo not given)	i	i	55	i	i	nt
Nc1ccc(OCc2ccccc2)cc1	i	i	i	i	i	i
CC1CC(C)CN(S(=O)(=O)c2cccc(C(=O)N3CCN(c4ccc(F)cc4)CC3)c2)C1 (stereo not given)	i	nt	nt	nt	nt	nt
Cc1ccc(S(=O)(=O)N(CC(=O)NC2CC2)c2ccc(C)c(Cl)c2)cc1	i	i	i	i	nt	nt
COC(=O)C1=C(C)NC(C)=C(C(=O)OC)C1c1cn(-c2ccccc2)nc1-c1ccco1	i	i	i	i	i	64.4
CCOC(=O)C1CCCN(Cc2ccc(-c3ccccc3)cc2)C1 (stereo not given)	i	i	68	i	i	nt
O=C(NC1CCCC1)c1ccc2c(c1)N(Cc1ccccc1)CCS2	i	i	i	i	i	nt
CCCN(C(=O)/C=C/c1ccc(S(=O)(=O)N(CC)CC)cc1)C1CCS(=O)(=O)C1 (stereo not given)	i	nt	nt	nt	nt	nt
O=C(Nc1nnc(-c2ccco2)o1)c1ccc(N2C(=O)CCC2=O)cc1	i	i	i	i	i	i
COc1cccc(-n2c(SCC(=O)N3c4ccccc4CC3C)nnc2-c2ccco2)c1 (stereo not given)	i	nt	nt	i	nt	53
Cc1ccc(C2CC(c3ccccc3)=NN2c2ccccc2)o1 (stereo not given)	i	i	i	i	i	100
CCCc1[nH][nH]c(=O)c1C(c1cccc(Cl)c1)C(C#N)C#N (stereo not given)	i	i	i	i	i	i
c1cc(CNC2C3CC4CC(C3)CC2C4)ccn1 (stereo not given)	i	i	i	i	i	82.8
COc1ccc(CCNC(=O)C(=O)N2CCCC2)cc1OC	i	i	i	i	i	i
CCOC(=O)C1=C(N)OC2=C(C(=O)CC(C)C2)C1c1cccnc1 (stereo not given)	i	i	i	i	i	70
Cc1c(CC(=O)N2CCC(C(N)=O)CC2)c(=O)oc2cc3c(cc12)CCC1(CCCCC1)O3	i	i	i	i	i	nt
CCn1cc(C(=O)Nc2ccc(OC)c(S(=O)(=O)N3CCCCC3)c2)c(=O)c2ccc(C)nc21	i	i	i	i	i	67
